Bioassay records: PubChem BioAssay, several laboratories
An excerpt weighted towards active compounds, which were near 1.8% of everything screened.
mABHD4 FP – ABHD4 inhibitors, primary screen, biochemical, fluorescence polarization, mouse; (Lyso)-N-acylphosphatidylethanolamine lipase (Mus musculus), Q8VD66; purified mABHD4, FP-Rh probe fluorescence polarization; inhibition, % at 8.92 µM; 0.54% of 370,000 active; AID 720543, 2013;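 active means inhibition exceeding the mean over every tested compound plus 3 SD, cut at about 30% in these data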;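 further: 0% = plate median of compound wells and 100% = S159A mutant with DMSO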
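Assay system: Wild-type mouse ABHD4 protein | Medium: HEPES pH 7.0 buffer, 150 mM NaCl, 0.01% Pluronic F-127 | Incubation: Enzyme–compound pre-incubation 45 min, then probe 60 min, both 25 °C | Technique: Fluorescence polarization with parallel and perpendicular emission, 525/598 nm | Evaluation: % inhibition of FP-Rh probe binding versus controls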
TCR CD3 inh – inhibitors of human TCR-CD3 interaction, primary screen, biochemical, fluorescence, TAMRA-labeled TCR probe | T-cell receptor (TCR) | inhibition, % at 9.4 µM | 0.37% of 360,000 active;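 further: recombinant mutant TCR 2C K166C tagged with TAMRA read by polarization; 0% = receptor in buffer alone and 100% = receptor with positive control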
ARNT-TACC3 inh – disruptors of ARNT/TACC3 protein interaction, primary screen, biochemical, AlphaScreen, single concentration; Transforming acidic coiled-coil-containing protein 3 (Homo sapiens), Q9Y6A5; AlphaScreen His-ARNT PAS-B/GST-TACC3 binding, luminescence; TACC3 fragment carries E629A point mutation; inhibition, % at 9.99 µM; 0.66% of 390,000 active; AID 623870, 2012;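 active means mean inhibition of replicates at least 50% and at least half of replicates each reaching 50%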;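 further: 0% = complete ARNT plus TACC3 wells and 100% = ARNT alone without TACC3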
HTRA1 inhibitor – HTRA1 serine protease inhibitors, primary screen, biochemical, fluorescence polarization, HTS; Q92743; recombinant HTRA1, FP-rhodamine activity-based probe; 0.5% of 340,000 active; inhibition, % at 5.96 µM; in the data active means inhibition above about 36%;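 further: 0% = enzyme with DMSO and 100% = wells lacking enzyme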
SIAE inh – human SIAE inhibitors, primary screen, biochemical, fluorescence polarization, FP-Rh probe, 1536-well HTS | Sialate O-acetylesterase (Homo sapiens), Q9HAT2 | SIAE FP-Rh probe binding | inhibition, % at 9.66 µM | 0.69% of 370,000 active | AID 1053197, 2014;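 active means inhibition above a cutoff: mean of compounds within the control limits plus 3 SD of those, cut at about 17% in these data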;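 further: 0% = plate median of compound wells and 100% = probe without SIAE protein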
Target sequence (Q9HAT2 whole entry, looked up): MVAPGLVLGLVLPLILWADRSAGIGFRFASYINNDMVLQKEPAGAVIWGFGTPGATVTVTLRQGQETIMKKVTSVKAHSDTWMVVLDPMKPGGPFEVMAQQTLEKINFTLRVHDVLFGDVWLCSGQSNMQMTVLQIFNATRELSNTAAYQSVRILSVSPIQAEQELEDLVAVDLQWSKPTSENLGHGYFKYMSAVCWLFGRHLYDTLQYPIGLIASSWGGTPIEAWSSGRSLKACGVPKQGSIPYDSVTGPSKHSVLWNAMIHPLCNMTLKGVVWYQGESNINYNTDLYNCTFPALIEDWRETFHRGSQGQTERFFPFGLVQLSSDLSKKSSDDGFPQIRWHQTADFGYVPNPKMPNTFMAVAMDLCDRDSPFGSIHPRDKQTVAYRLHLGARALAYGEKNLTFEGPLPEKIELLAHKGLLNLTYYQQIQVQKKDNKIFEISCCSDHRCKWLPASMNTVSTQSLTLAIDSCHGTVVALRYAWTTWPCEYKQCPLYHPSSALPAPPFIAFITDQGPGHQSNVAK
ARNT Alpha ctr – AlphaScreen signal interference compounds, dose response, artefact control for ARNT-TACC3 interaction inhibitor project, biochemical, luminescence, cherry-pick | shares compounds with ARNT-TACC3 inh | His-ARNT PASB-GST AlphaScreen artifact counter-screen | AC50, µM (titrated, usually from 68 µM), for the others: at the highest dose activity change, negative = signal decrease | 50% of 1,200 active | AID 651705, 2012;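 active means every separate test run was called active for a drop in luminescence, with AC50 within twice the top valid dose, actives reach about 71 µM in these data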
BSA probe FL – compounds interfering with TAMRA-BSA probe, counter-screen for TCR-CD3 interaction inhibitor project, biochemical, fluorescence, TAMRA-labeled BSA | shares compounds with TCR CD3 inh | TAMRA-labeled BSA probe fluorescence counterscreen | inhibition, % at 9.4 µM | 10% of 1,200 active; in the data active means inhibition above about 23%;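 further: 0% = buffer low control and 100% = reference high control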
TCR-CD3 inh conf – TCR-CD3 interaction inhibitors, retest, confirmation, biochemical, fluorescence, TAMRA-labeled TCR probe | shares compounds with TCR CD3 inh | TAMRA-labeled TCR probe fluorescence binding assay | inhibition, % at 9.4 µM | 48% of 1,200 active
SIAE inh conf – human SIAE inhibitors, retest, confirmation, biochemical, fluorescence polarization, FP-Rh probe, triplicate; shares compounds with SIAE inh; SIAE FP-Rh activity-based probe; inhibition, % at 9.66 µM; 13% of 2,300 active; AID 1117263, 2014;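 active means mean inhibition of the replicates above the hit cutoff set in the primary screen, cut at about 17% in these data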;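 further: 0% = SIAE with DMSO and probe and 100% = probe without SIAE; inhibitors lower polarization as more probe stays unbound to SIAE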
* hit, by the source's call; / = not tested or not shown. Unless noted, no stated cut-off is given here; in the data, active means inhibition above about 19%; inactive means the rest.

SMILES	mABHD4 FP	TCR CD3 inh	ARNT-TACC3 inh	HTRA1 inhibitor	SIAE inh	BSA probe FL	TCR-CD3 inh conf	others
C/C(=C\C(=O)c1ccccc1)Nc1ccc(N2CCOCC2)cc1	19	1	39*	17	18*	/	/	ARNT Alpha ctr=-27%;SIAE inh conf=-33
Cc1ccn2c(Nc3ccccc3C)c(-c3ccccn3)nc2c1	7	-9	70*	10	18*	/	/	ARNT Alpha ctr=21µM*;SIAE inh conf=5
C[C@@H]1CN([C@@H](C)CO)C(=O)c2cc(C#CC3(O)CCCC3)cnc2O[C@@H]1CN(C)C(=O)CC1CC1	/	/	-2	/	/	/	/
CC1CCN(c2ccc(C(=O)O)cc2NS(=O)(=O)c2ccc(F)cc2)CC1	28	/	/	/	6	/	/
Cn1cccc1CC(=O)N/N=C/C=C/c1ccco1	6	20*	2	8	4	-11	10
O=C(Nc1nnc(-c2cccs2)o1)c1ccco1	2	-1	51*	12	19*	/	/	ARNT Alpha ctr=-20%;SIAE inh conf=4
C[C@@H]1CCCCO[C@H](CN(C)C(=O)Nc2ccc(F)cc2)[C@@H](C)CN([C@H](C)CO)C(=O)c2cc(NC(=O)Nc3ccc4c(c3)OCO4)ccc2O1	/	/	-9	/	/	/	/
Cc1ccc(-c2[nH]c3cc(C(=O)NCCCn4ccnc4)ccc3c(=O)c2O)cc1	13	41*	/	29	18*	-5	49*
Cc1noc(C)c1NC(=O)Nc1ccc2c(c1)C(=O)N([C@@H](C)CO)C[C@@H](C)[C@@H](CN(C)S(=O)(=O)c1ccc(F)cc1)OCCCC[C@@H](C)O2	/	/	-2	/	/	/	/
Brc1ccc(-c2nn3c(-c4ccccn4)nnc3s2)o1	4	30*	68*	12	7	1	12
CCc1cccc2c(SC(C)C(=O)NCC3CCCO3)nc(-c3ccccc3)nc12 (stereo unspecified)	-4	5	-5	-6	-12	/	/
O=C(OCC(=O)N1CCc2ccccc21)c1c2c(nc3ccccc13)CCCC2	-4	44*	1	-48	-9	1	4
Cc1cccc(-n2c(O)c(C=Nc3cc(O)ccc3C)c3ccccc3c2=O)n1	1	37*	-2	-2	16	-21	6
CCOC(=O)C1=Nc2cccc3c(O)ccc1c23	29	85*	/	/	30*	141*	110*	SIAE inh conf=18*
COc1ccc(N2CCN(c3ncnc4scc(-c5ccc(F)cc5)c34)CC2)cc1	5	3	9	-8	10	/	/
Cc1ccc2c(c1)C1C=CCC1C(C(=O)NCCCN1CCOCC1)N2 (stereo unspecified)	9	0	26	13	8	/	/
Cc1ccc(C2CC(c3cccs3)=NN2C(=O)CSc2nc3ccccc3o2)cc1 (stereo unspecified)	-25	0	4	-42	-3	/	/
Cc1ccc(SCc2cc(=O)[nH]c(N3CCOCC3)n2)cc1	0	19*	-4	3	2	5	2
C[C@@H]1CN([C@H](C)CO)C(=O)c2cc(NC(=O)Nc3cccc4ccccc34)ccc2O[C@@H](C)CCCCO[C@H]1CN(C)Cc1ccc2c(c1)OCO2	/	/	10	/	/	/	/
c1ccc(-c2nnc(-c3ccccn3)c(-c3ccccn3)n2)nc1	-4	3	/	/	6	/	/
